Legend:
Rattus norvegicus [1] = assay: Tested for in vivo Antihypertensive activity in DOCA rat by giving subcutaneous dose of 30 mg/kg; type: functional
Method in brief: (§1)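 Male Sprague-Dawley rats (100–150 g) had DOCA-Na hypertension induced and were used 17–21 days later if mean BP was >150 mmHg. Rats were not fasted. Mean BP was recorded after 90-min equilibration. Dosing was sc in TRIS buffer (2 mL/kg) or po in 0.4% aqueous methylcellulose (4 mL/kg). The maximum BP fall over 4 h versus vehicle controls was taken, averaged over four or more animals.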

[2] = molecular target: T1, Angiotensin-converting enzyme (Oryctolagus cuniculus, UniProt P12822); assay: Tested in vitro for its inhibitory activity against angiotensin converting enzyme
T1 sequence (P12822 whole entry): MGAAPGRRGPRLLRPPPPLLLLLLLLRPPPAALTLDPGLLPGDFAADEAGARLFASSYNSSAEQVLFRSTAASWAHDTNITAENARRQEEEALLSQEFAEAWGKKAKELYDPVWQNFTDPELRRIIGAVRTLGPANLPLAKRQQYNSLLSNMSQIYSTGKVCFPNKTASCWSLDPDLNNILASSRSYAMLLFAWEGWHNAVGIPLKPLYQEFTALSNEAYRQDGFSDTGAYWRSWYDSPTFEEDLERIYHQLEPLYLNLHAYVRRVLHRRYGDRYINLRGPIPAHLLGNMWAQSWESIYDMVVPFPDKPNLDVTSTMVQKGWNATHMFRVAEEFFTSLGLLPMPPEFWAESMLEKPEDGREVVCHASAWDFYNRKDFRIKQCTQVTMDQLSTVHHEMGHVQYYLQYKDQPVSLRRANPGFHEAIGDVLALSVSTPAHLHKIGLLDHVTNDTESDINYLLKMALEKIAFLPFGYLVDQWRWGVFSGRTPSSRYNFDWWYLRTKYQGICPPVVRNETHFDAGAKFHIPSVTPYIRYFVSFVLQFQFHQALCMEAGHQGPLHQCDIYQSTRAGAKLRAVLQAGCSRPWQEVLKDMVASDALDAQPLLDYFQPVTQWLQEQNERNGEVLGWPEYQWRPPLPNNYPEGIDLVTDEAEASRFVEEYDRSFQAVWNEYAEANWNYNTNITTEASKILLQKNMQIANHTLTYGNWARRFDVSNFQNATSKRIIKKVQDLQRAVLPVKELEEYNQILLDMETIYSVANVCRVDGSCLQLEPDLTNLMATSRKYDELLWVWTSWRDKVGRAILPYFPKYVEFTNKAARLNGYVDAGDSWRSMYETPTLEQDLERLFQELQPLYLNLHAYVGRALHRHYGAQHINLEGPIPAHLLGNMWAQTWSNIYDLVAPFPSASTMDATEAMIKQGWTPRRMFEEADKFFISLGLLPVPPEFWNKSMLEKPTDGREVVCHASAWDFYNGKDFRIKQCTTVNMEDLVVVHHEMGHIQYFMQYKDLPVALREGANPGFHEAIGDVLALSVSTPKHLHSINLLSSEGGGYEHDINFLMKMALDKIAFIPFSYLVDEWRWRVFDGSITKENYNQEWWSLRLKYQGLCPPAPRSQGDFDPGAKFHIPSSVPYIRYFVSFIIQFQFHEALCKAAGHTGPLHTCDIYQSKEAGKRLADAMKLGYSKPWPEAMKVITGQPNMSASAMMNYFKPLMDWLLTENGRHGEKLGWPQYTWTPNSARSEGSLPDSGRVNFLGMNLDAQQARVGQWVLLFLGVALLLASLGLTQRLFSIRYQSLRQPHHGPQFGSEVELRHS

Rattus norvegicus [3] = assay: In vivo potentiation of ANF induced hypotension in rat, following subcutaneous dose of 30 mg/kg; type: functional
Method in brief: (§2)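 Conscious male SHR (270–300 g) had caudal artery and jugular vein cannulae placed under ether. After at least 90 min of stabilization, ANF 103-125 or 99-126 was given as an iv bolus at a submaximal dose. 60–90 min later, drug or vehicle (0.2% aqueous methylcellulose with 20% Tris-HCl) was given sc. ANF was repeated 15 min after dosing, and the response was compared with vehicle controls. Values are means of four or more animals.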

Rattus norvegicus [4] = assay: Tested for in vivo Antihypertensive activity in DOCA rat by giving peroral dose of 30 mg/kg; type: functional; details: route oral; method in brief: as §1
Neprilysin [5] = molecular target: T2, Neprilysin (Oryctolagus cuniculus, UniProt P08049); assay: In vitro inhibitory activity against neutral endopeptidase (NEP)
T2 sequence (P08049 whole entry): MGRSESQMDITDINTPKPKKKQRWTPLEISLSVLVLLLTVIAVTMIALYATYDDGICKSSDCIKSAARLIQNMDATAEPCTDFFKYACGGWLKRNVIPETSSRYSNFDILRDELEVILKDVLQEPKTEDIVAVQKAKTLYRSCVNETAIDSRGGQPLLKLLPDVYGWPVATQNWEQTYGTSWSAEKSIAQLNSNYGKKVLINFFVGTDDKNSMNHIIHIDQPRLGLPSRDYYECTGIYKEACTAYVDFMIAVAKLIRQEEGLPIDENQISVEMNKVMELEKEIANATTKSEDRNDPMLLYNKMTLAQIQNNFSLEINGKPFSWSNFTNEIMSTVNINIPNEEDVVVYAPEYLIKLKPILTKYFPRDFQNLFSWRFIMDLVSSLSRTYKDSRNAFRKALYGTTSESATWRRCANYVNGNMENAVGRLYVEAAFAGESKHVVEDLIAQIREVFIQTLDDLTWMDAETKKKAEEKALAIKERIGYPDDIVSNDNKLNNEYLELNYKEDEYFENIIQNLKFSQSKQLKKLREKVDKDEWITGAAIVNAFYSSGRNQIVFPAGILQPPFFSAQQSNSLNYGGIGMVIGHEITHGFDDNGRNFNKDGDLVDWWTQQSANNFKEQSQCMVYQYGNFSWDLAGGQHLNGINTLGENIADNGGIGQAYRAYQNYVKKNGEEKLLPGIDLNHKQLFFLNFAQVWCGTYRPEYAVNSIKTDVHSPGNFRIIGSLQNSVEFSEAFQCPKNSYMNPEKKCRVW
Method in brief: (§3)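 Purified rabbit kidney NEP (EC 24.11) was the enzyme source, with [³H]Leu-enkephalin as the substrate.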

Neprilysin [6] = molecular target: T2, Neprilysin; assay: Ttested for its inhibitory activity against neutral endopeptidase (NEP); method in brief: as §3
Rattus norvegicus [7] = assay: Tested for in vivo Antihypertensive activity in DOCA rat by giving peroral dose of 1 mg/Kg; type: functional; method in brief: as §1
Rattus norvegicus [8] = assay: Tested for in vivo Antihypertensive activity in DOCA rat by giving subcutaneous dose of 3 mg/kg; type: functional; method in brief: as §1
Rattus norvegicus [9] = assay: In vivo potentiation of ANF Induced Hypotension in rat was determined by giving peroral dose of 10 mg/kg; type: functional; details: route oral
Rattus norvegicus [10] = assay: In vivo potentiation of ANF Induced Hypotension in rat was determined by giving peroral dose of 3 mg/kg; type: functional; details: route oral
Rattus norvegicus [11] = assay: Tested for in vivo Antihypertensive activity in DOCA rat by giving peroral dose of 10 mg/kg; type: functional; details: route oral; method in brief: as §1
Rattus norvegicus [12] = assay: Tested for in vivo Antihypertensive activity in DOCA rat by giving subcutaneous dose of 1 mg/kg; type: functional; method in brief: as §1
Rattus norvegicus [13] = assay: In vivo potentiation of ANF Induced Hypotension in rat was determined by giving subcutaneous dose of 10 mg/kg; type: functional; method in brief: as §2
Rattus norvegicus [14] = assay: Tested for in vivo Antihypertensive activity in DOCA rat by giving peroral dose of 3 mg/kg; type: functional; details: route oral
Method in brief: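 Male Sprague-Dawley rats (100–150 g at preparation) made DOCA-Na hypertensive, used 17–21 days after induction if mean BP >150 mmHg, nonfasted. Drug given orally as solution or suspension in 0.4% aqueous methylcellulose (4 mL/kg). Mean BP recorded after 90-min equilibration. Value is maximum BP fall over 4 h versus vehicle-treated controls, averaged over four or more animals.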

Rattus norvegicus [15] = assay: Tested for in vivo Antihypertensive activity in DOCA rat by giving subcutaneous dose of 10 mg/kg; type: functional; method in brief: as §1
Rattus norvegicus [16] = assay: In vivo potentiation of ANF Induced Hypotension in rat was determined by giving subcutaneous dose of 90 mg/kg ANF; type: functional
Rattus norvegicus [17] = assay: Tested for in vivo Antihypertensive activity in DOCA rat by giving peroral dose of 3 mg/Kg; type: functional; method in brief: as §1
Rattus norvegicus [18] = assay: Tested for in vivo Antihypertensive activity in DOCA rat by giving peroral dose of 1 mg/kg; type: functional; details: route oral; method in brief: as §1
Rattus norvegicus [19] = assay: Ttested for in vivo Antihypertensive activity in DOCA rat by giving subcutaneous dose of 0.1 mg/kg; type: functional; method in brief: as §1

Row | SMILES | IC50 [2] [µM] | IC50 (Neprilysin [5]) [µM] | Delta blood pressure (Rattus norvegicus [1]) [mmHg] | Delta blood pressure (Rattus norvegicus [3]) [mmHg] | other results
1 | COc1ccc(CSC[C@@H](NC(=O)[C@H](CS)Cc2ccccc2)C(=O)O)cc1 |  |  |  | 23 | IC50 (Neprilysin [6]): 0.017 µM; Delta blood pressure (Rattus norvegicus [4]): 0 mmHg
2 | CSCC[C@@H](NC(=O)[C@H](CSC(=O)c1ccccc1)Cc1ccccc1)C(N)=O |  |  | 0 |  | Delta blood pressure (Rattus norvegicus [9]): 52 mmHg; Delta blood pressure (Rattus norvegicus [10]): 19 mmHg
3 | Cc1ccc(CSC[C@@H](NC(=O)[C@H](CS)Cc2ccccc2)C(N)=O)cc1 |  | > 0.3 |  | 17 | Delta blood pressure (Rattus norvegicus [11]): 46 mmHg; Delta blood pressure (Rattus norvegicus [8]): 17 mmHg
4 | CC(=O)SC[C@H](Cc1ccccc1)C(=O)N[C@H](CSCc1ccc(C)cc1)C(=O)O |  |  |  |  | Delta blood pressure (Rattus norvegicus [9]): 20 mmHg
5 | C[C@H](CS)C(=O)N[C@H](CSCc1ccccc1)C(=O)O | 0.058 | 0.046 | 0 | 19 | 
6 | Cc1ccc(CSC[C@@H](NC(=O)[C@@H](CS)Cc2cccc3ccccc23)C(=O)O)cc1 | > 1 | 0.002 |  | 0 | Delta blood pressure (Rattus norvegicus [11]): 8 mmHg; Delta blood pressure (Rattus norvegicus [12]): 47 mmHg; Delta blood pressure (Rattus norvegicus [4]): 33 mmHg; Delta blood pressure (Rattus norvegicus [8]): 26 mmHg
7 | CC(=O)SC[C@@H](Cc1ccccc1)C(=O)N[C@H](CSCc1ccc(C)cc1)C(=O)O |  |  | 48 |  | Delta blood pressure (Rattus norvegicus [13]): 42 mmHg
8 | Cc1ccc(CSC[C@@H](NC(=O)[C@@H](CS)Cc2ccccc2)C(=O)O)cc1C |  |  |  | 23 | IC50 (Neprilysin [6]): 0.37 µM
9 | Cc1ccc(CSC[C@@H](NC(=O)[C@@H](CS)Cc2ccccc2)C(=O)O)cc1 | 0.019 | 0.011 | 17 | 48 | 
10 | CC(=O)SC[C@H](Cc1ccccc1)C(=O)N[C@H](CSCc1ccc(C)cc1)C(N)=O |  |  |  |  | Delta blood pressure (Rattus norvegicus [11]): 0 mmHg; Delta blood pressure (Rattus norvegicus [13]): 0 mmHg
11 | O=C(N[C@H](CSCc1ccccc1)C(=O)O)[C@H](CS)Cc1ccccc1 | > 1 | 0.032 | 55 |  | Delta blood pressure (Rattus norvegicus [15]): 21 mmHg; Delta blood pressure (Rattus norvegicus [16]): 45 mmHg
12 | CSCC[C@@H](NC(=O)[C@@H](CSC(C)=O)Cc1ccccc1)C(N)=O |  |  |  | 23 | Delta blood pressure (Rattus norvegicus [17]): 39 mmHg
13 | O=C(N[C@H](CSCc1ccccc1)C(=O)O)[C@@H](CS)Cc1ccccc1 | 0.024 | 0.009 | 30 |  | Delta blood pressure (Rattus norvegicus [15]): 17 mmHg; Delta blood pressure (Rattus norvegicus [3]; 30 mg/kg): 35 mmHg
14 | CSCC[C@@H](NC(=O)C(CSC(C)=O)Cc1ccccc1)C(=O)N1CCCCC1 (stereo partly specified) |  |  |  | 38 | Delta blood pressure (Rattus norvegicus [15]): 32 mmHg; Delta blood pressure (Rattus norvegicus [8]): 3 mmHg
15 | CCOC(=O)[C@@H](CCSC)NC(=O)[C@@H](CSC(C)=O)Cc1ccccc1C | 0.25 | > 0.3 |  | 36 | Delta blood pressure (Rattus norvegicus [11]): 70 mmHg; Delta blood pressure (Rattus norvegicus [18]): 27 mmHg; Delta blood pressure (Rattus norvegicus [17]): 48 mmHg

The next lines start with results.

Row | IC50 [2] [µM] | IC50 (Neprilysin [5]) [µM] | SMILES | Delta blood pressure (Rattus norvegicus [1]) [mmHg] | Delta blood pressure (Rattus norvegicus [3]) [mmHg] | other results
16 | 1.2 | 0.02 | Cc1ccc(CSC[C@@H](NC(=O)[C@H](CS)Cc2ccccc2)C(=O)O)cc1 | 33 | 48 | Delta blood pressure (Rattus norvegicus [4]): 28 mmHg
17 | 0.1 | 0.007 | CSCC[C@@H](NC(=O)[C@@H](CS)Cc1ccccc1C)C(=O)O |  |  | Delta blood pressure (Rattus norvegicus [7]): 24 mmHg; Delta blood pressure (Rattus norvegicus [8]): 43 mmHg
18 | 0.12 | 0.004 | CSCC[C@@H](NC(=O)C(CS)Cc1ccccc1)C(=O)O (stereo partly specified) | 42 | 25 | Delta blood pressure (Rattus norvegicus [4]): 18 mmHg
19 | > 1 | > 0.3 | CSCC[C@@H](NC(=O)[C@H](CS)CCc1ccccc1)C(=O)O |  |  | Delta blood pressure (Rattus norvegicus [14]): 6 mmHg
20 | 0.028 | 0.0024 | CCSC[C@@H](NC(=O)[C@@H](CS)Cc1ccccc1)C(=O)O |  | 19 | Delta blood pressure (Rattus norvegicus [11]): 61 mmHg; Delta blood pressure (Rattus norvegicus [12]): 22 mmHg; Delta blood pressure (Rattus norvegicus [19]): 21 mmHg
